# What was measured:
# [1] = system: pooled human liver microsomes; test: Glucuronidation incubation in permeabilized human microsomes; format: in vitro ADME
# Summary of the method: (§1)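 Pooled liver microsomes (human for line 1, female rat for line 2), permeabilized with 25 µg/mL alamethicin at 0.25 mg/mL protein in 0.1 M phosphate pH 7.4, 50 mM Tris-HCl, 10 mM MgCl₂. Test compound at 5,000 ng/mL; started with […]. Sampled at 0 and 60 min, quenched in acetonitrile, run in triplicate. LC-MS/MS read parent and the 639.5>433.5 glucuronide channel.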
# [2] = Plasma pharmacokinetics in a patient after IV infusion of VX-970; format: in vivo, human
# Summary of the method: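 One patient received a 1 h IV infusion at 60 mg/m², with blood sampled from 0 to 72 h. Plasma (50 µL) was spiked with deuterated internal standard, precipitated with acetonitrile, diluted with water and run by positive-ESI MRM LC-MS/MS. Calibration spanned 3–5000 ng/mL, and the glucuronide channel was also monitored. PK parameters were derived non-compartmentally.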
# [3] = Stability of VX-970 in human plasma; format: in vitro ADME
# Summary of the method: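 Test compound was spiked into human plasma at QC levels of 5, 150 and 4000 ng/mL, in triplicate. Long-term stability: 8 months at -80 °C, read against freshly prepared standard curves. Freeze/thaw: 3 cycles, frozen at -80 °C and thawed on separate days, compared with fresh samples. Bench stability: 4 h at room temperature. Quantitation was by LC-MS/MS with deuterated internal standard.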
# [4] = system: pooled female rat microsomes; test: Glucuronidation incubation in permeabilized rat microsomes; format: in vitro ADME
# Summary of the method: as §1
# [5] = Stability of VX-970 in stock solution; format: physicochemical
# [6] = format: in vitro ADME; settings: bile spiked human plasma, room temperature 4 h
# Summary of the method: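 Bile from treated animals, containing the direct glucuronide, was spiked into human plasma. Parent compound was quantitated by LC-MS/MS before and after 4 h at room temperature. Bile was also spiked into phosphate buffers at pH 5, 6, 7, 8 and 9 with the same 4 h room-temperature hold. The glucuronide was monitored via the 639.5>433.5 channel.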
# [7] = one patient, 1 h IV infusion 60 mg/m^2, non-compartmental
compound,measurement,setting,value
CNCc1ccc(-c2cc(-c3nc(-c4ccc(S(=O)(=O)C(C)C)cc4)cnc3N)on2)cc1 [VX-970],Drug remaining in the incubation mixture,"[1]; human microsomes 0.25 mg/mL, 5,000 ng/mL VX-970, UDPGA, 60 min",99.9%
same,Glucuronidation,"[1]; permeabilized human microsomes, 5,000 ng/mL VX-970, 60 min",no glucuronidation
same,AUC(0-inf),"[2]; human, plasma, iv, 60 mg/m^2",2500 ng·h/mL
same,AUC(0-t),"[2]; human, plasma, iv, 60 mg/m^2",2430 ng·h/mL
same,Cmax,"[2]; human, plasma, iv, 60 mg/m^2",343 ng/mL
same,half-life,"[2]; human, plasma, iv, 60 mg/m^2",14 h
same,Cl,[2]; [7],24.0 L/h/m^2
same,Vss,[2]; [7],386 L/m^2
same,recovery at 8 months,"[3]; human, plasma",92.2 to 100%
same,Stability (%),"[3]; plasma 3 freeze-thaw cycles, −80 °C, QCH 4000 ng/mL",98.1%
same,Stability (%),"[3]; plasma 3 freeze-thaw cycles, −80 °C, QCL 5 ng/mL",98.1%
same,Stability (%),"[3]; plasma 3 freeze-thaw cycles, −80 °C, QCM 150 ng/mL",99.6%
same,Stability (%),"[3]; plasma 8 months, −80 °C, QCH 4000 ng/mL",96.2%
same,Stability (%),"[3]; plasma 8 months, −80 °C, QCL 5 ng/mL",92.2%
same,Stability (%),"[3]; plasma 8 months, −80 °C, QCM 150 ng/mL",100.1%
same,Stability (%),"[3]; plasma 4 h, ambient temp., QCH 4000 ng/mL",100.2%
same,Stability (%),"[3]; plasma 4 h, ambient temp., QCL 5 ng/mL",96.2%
same,Stability (%),"[3]; plasma 4 h, ambient temp., QCM 150 ng/mL",96.0%
same,Metabolite in the 639.3>433.5 m/z glucuronide channel,[4]; rat microsome incubation of VX-970,No metabolite was observed
same,Drug remaining in the incubation mixture,"[4]; rat microsomes 0.25 mg/mL, 5,000 ng/mL VX-970, UDPGA, 60 min",87.5%
same,Stability (%),"[5]; stock solution 8 months, −80 °C, 100,000 ng/mL",95.7%
same,Stability (%),"[5]; stock solution 6 h, ambient temp, 100,000 ng/mL",96.7%
same,"VX-970 concentrations in bile spiked plasma, % stable",[6],96.5%

# Source: paper PMC5632222 (Journal of pharmaceutical and biomedical analysis, 2017)
